In ChEMBL document CHEMBL1806382, “Special ergolines efficiently inhibit the chemokine receptor CXCR3 in blood” (Bioorg Med Chem Lett, 2011):
pIC50: −log10 of the molar value.

How the values were obtained:
[1] = molecular target: T1, C-X-C chemokine receptor type 3 (Mus musculus, UniProt O88410); assay: Antagonist activity at mouse CXCR3 expressed in mouse L1.2 cells assessed as inhibition of ITAC-induced calcium mobilization by FLIPR assay; format: functional, cell-based
T1 sequence (O88410 whole entry): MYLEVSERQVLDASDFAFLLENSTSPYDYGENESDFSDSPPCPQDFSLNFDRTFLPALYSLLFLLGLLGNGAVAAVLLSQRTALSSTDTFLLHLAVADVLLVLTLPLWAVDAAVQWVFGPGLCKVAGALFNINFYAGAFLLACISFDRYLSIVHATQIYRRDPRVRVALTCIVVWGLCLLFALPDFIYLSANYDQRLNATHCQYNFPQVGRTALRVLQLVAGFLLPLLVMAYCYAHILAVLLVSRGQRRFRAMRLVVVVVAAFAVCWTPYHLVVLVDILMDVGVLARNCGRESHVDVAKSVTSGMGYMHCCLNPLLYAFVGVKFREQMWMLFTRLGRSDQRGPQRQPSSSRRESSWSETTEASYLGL

[2] = molecular target: T2, C-X-C chemokine receptor type 3 (Homo sapiens, UniProt P49682); assay: Displacement of radiolabeled CXCL11 from human CXCR3 expressed in CHO cells by scintillation proximity assay; format: cell-based
T2 sequence (P49682 whole entry): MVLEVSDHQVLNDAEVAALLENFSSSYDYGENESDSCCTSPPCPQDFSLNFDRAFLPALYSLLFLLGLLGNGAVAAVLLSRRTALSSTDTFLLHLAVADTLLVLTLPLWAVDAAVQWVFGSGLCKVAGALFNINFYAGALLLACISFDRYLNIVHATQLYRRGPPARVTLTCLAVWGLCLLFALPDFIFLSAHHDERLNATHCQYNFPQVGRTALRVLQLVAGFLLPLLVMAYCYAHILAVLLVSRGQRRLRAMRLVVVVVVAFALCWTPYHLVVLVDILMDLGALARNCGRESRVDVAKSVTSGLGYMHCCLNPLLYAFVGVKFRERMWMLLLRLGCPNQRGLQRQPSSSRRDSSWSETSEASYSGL

[3] = molecular target: T2, C-X-C chemokine receptor type 3; assay: Antagonist activity at human CXCR3 expressed in mouse L1.2 cells assessed as inhibition of ITAC-induced calcium mobilization by FLIPR assay; format: functional, cell-based
[4] = molecular target: T3, C-X-C chemokine receptor type 3 (Rattus norvegicus, UniProt Q9JII9); assay: Ex vivo receptor occupancy of CXCR3 in rat blood assessed as inhibition of ITAC binding after 1 hr by flow cytometry
T3 sequence (Q9JII9 whole entry): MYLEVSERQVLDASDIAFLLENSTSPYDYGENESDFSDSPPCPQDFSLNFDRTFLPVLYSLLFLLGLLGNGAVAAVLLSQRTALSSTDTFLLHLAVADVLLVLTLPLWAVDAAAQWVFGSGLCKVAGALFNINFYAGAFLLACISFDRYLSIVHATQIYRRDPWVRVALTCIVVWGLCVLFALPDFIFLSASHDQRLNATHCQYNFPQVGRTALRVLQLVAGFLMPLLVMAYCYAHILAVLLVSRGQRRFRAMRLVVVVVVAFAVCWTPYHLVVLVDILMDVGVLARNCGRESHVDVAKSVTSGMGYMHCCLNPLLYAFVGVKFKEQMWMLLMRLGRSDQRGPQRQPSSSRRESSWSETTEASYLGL
Procedure, shortened: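 Blood samples were pre-incubated with inhibitor, then I-TAC was added and incubation continued for 1 h at 37 °C. Samples were stained with fluorescence-labelled anti-CXCR3 antibodies, and lymphocyte fluorescence was read by flow cytometry. Restoration of anti-CXCR3 staining was compared with samples not given I-TAC. IC50 is the concentration giving 50% inhibition of I-TAC binding to CXCR3.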

| Structure (SMILES) | pIC50 [1] | pIC50 [2] | pIC50 [3] | pIC50 [4] |
| --- | --- | --- | --- | --- |
| CC(C)OC(=O)Cn1cc2c3c(cccc31)C1=C[C@@H](C(=O)N3CCCC3)CN(C(=O)Nc3ccccc3)[C@@H]1C2 | 7.28 |  |  |  |
| O=C([C@@H]1C=C2c3cccc4[nH]cc(c34)C[C@H]2N(C(=O)Nc2ccccc2)C1)N1CCNCC1 | 5.76 | 6.00 | 6.34 |  |
| O=C([C@@H]1C=C2c3cccc4c3c(cn4CCN3CCOCC3)C[C@H]2N(C(=O)Nc2ccccc2)C1)N1CCCC1 | 8.30 | 7.62 | 8.10 | 7.40 |
| O=C([C@@H]1C=C2c3cccc4[nH]cc(c34)C[C@H]2N(C(=O)Nc2ccccc2)C1)N1CCS(=O)(=O)CC1 | 6.27 | 6.40 | 7.17 |  |
| O=C([C@@H]1C=C2c3cccc4[nH]cc(c34)C[C@H]2N(C(=O)Nc2ccsc2)C1)N1CCCC1 | 7.96 | 7.59 | 8.15 |  |
| O=C([C@@H]1C=C2c3cccc4c3c(cn4CCN3CCCC3)C[C@H]2N(C(=O)Nc2ccccc2)C1)N1CCCC1 | 8.70 | 8.52 | 8.52 | 7.85 |
| O=C([C@@H]1C=C2c3cccc4[nH]cc(c34)C[C@H]2N(C(=O)Nc2ccccc2)C1)N1CC=CC1 | 8.52 | 7.77 | 8.52 |  |
| COc1ccc(NC(=O)N2C[C@H](C(=O)N3CCCC3)C=C3c4cccc5[nH]cc(c45)C[C@H]32)cc1 |  | 6.41 | 7.05 |  |
| O=C([C@@H]1C=C2c3cccc4[nH]cc(c34)C[C@H]2N(C(=O)NCc2ccco2)C1)N1CCCC1 |  | 5.59 | 5.00 |  |
| CN1CCN(CCn2cc3c4c(cccc42)C2=C[C@@H](C(=O)N4CCCC4)CN(C(=O)Nc4ccccc4)[C@@H]2C3)CC1 | 8.52 | 8.30 | 8.30 | 7.64 |
| O=C([C@@H]1C=C2c3cccc4[nH]cc(c34)C[C@H]2N(C(=O)Nc2ccccc2)C1)N1CC[C@H](O)C1 | 7.72 | 7.33 | 7.92 |  |
| CC1CN(C(=O)[C@@H]2C=C3c4cccc5[nH]cc(c45)C[C@H]3N(C(=O)Nc3ccccc3)C2)CC(C)O1 (stereo partly drawn) |  | 5.94 | 6.67 |  |
| O=C([C@@H]1C=C2c3cccc4[nH]cc(c34)C[C@H]2N(C(=O)Cc2ccccc2)C1)N1CCCC1 |  | 6.37 | 6.77 |  |
| NC(=O)[C@@H]1C=C2c3cccc4[nH]cc(c34)C[C@H]2N(C(=O)Nc2ccccc2)C1 |  | < 5.00 |  |  |
| CC(=O)N1CCN(C(=O)[C@@H]2C=C3c4cccc5[nH]cc(c45)C[C@H]3N(C(=O)Nc3ccccc3)C2)CC1 |  | 6.08 | 6.54 |  |
| O=C([C@@H]1C=C2c3cccc4[nH]cc(c34)C[C@H]2N(C(=O)c2ccccc2)C1)N1CCCC1 |  | < 5.00 | 5.21 |  |
| CN(C)Cc1cccc(NC(=O)N2C[C@H](C(=O)N3CCCC3)C=C3c4cccc5[nH]cc(c45)C[C@H]32)c1 |  |  | 5.21 |  |
| O=C([C@@H]1C=C2c3cccc4[nH]cc(c34)C[C@H]2N(C(=O)Nc2ccccc2)C1)N1CC[C@@H](O)[C@@H](O)C1 | 7.40 | 7.30 | 6.70 |  |
| COc1ccccc1NC(=O)N1C[C@H](C(=O)N2CCCC2)C=C2c3cccc4[nH]cc(c34)C[C@H]21 |  | 6.28 | 7.22 |  |
| O=C([C@@H]1C=C2c3cccc4[nH]cc(c34)C[C@H]2N(C(=O)Nc2ccccc2)C1)N1C=CCCC1 | 8.70 | 7.92 | 8.40 |  |
| COc1cccc(NC(=O)N2C[C@H](C(=O)N3CCCC3)C=C3c4cccc5[nH]cc(c45)C[C@H]32)c1 | 7.13 | 6.56 | 7.57 |  |
| CCNC(=O)[C@@H]1C=C2c3cccc4[nH]cc(c34)C[C@H]2N(C(=O)Nc2ccccc2)C1 | 7.05 | 6.42 | 7.15 |  |
| O=C([C@@H]1C=C2c3cccc4c3c(cn4CCN3CCCCC3)C[C@H]2N(C(=O)Nc2ccccc2)C1)N1CCCC1 | 8.52 | 8.70 | 8.30 | 7.80 |
| CCN(CC)C(=O)[C@@H]1C=C2c3cccc4[nH]cc(c34)C[C@H]2N(C(=O)Nc2ccccc2)C1 |  | 7.29 |  |  |

| Structure (SMILES) | pIC50 [1] | pIC50 [2] | pIC50 [3] | pIC50 [4] |
| --- | --- | --- | --- | --- |
| O=C([C@@H]1C=C2c3cccc4[nH]cc(c34)C[C@H]2N(C(=O)NC2CCCCCC2)C1)N1CCCC1 | 7.80 | 7.55 | 7.85 |  |
| O=C([C@@H]1C=C2c3cccc4[nH]cc(c34)C[C@H]2N(C(=O)Nc2ccccc2)C1)N1CCC1 | 7.85 |  |  |  |
| O=C([C@@H]1C=C2c3cccc4[nH]cc(c34)C[C@H]2N(C(=O)Nc2cccs2)C1)N1CCCC1 | 8.00 | 7.43 | 8.10 |  |
| O=C([C@@H]1C=C2c3cccc4[nH]cc(c34)C[C@H]2N(C(=O)Nc2cc[nH]c2)C1)N1CCCC1 |  | < 5.00 | < 5.00 |  |
| COCCN(CCOC)C(=O)[C@@H]1C=C2c3cccc4[nH]cc(c34)C[C@H]2N(C(=O)Nc2ccccc2)C1 | 6.36 | 6.52 | 6.73 |  |
| CN1CCN(C(=O)[C@@H]2C=C3c4cccc5[nH]cc(c45)C[C@H]3N(C(=O)Nc3ccccc3)C2)CC1 | 6.95 | 6.88 | 7.08 |  |
| O=C([C@@H]1C=C2c3cccc4[nH]cc(c34)C[C@H]2N(C(=O)Nc2ccc(F)cc2)C1)N1CCCC1 | 8.40 | 8.15 | 8.40 |  |
| O=C([C@@H]1C=C2c3cccc4[nH]cc(c34)C[C@H]2N(C(=O)NC2CCC(O)CC2)C1)N1CCCC1 (stereo partly drawn) |  | < 5.00 | 5.02 |  |
| CN(C)CCCNC(=O)N1C[C@H](C(=O)N2CCCC2)C=C2c3cccc4[nH]cc(c34)C[C@H]21 |  |  | < 5.00 |  |
| O=C([C@@H]1C=C2c3cccc4[nH]cc(c34)C[C@H]2N(C(=O)NCc2ccccc2)C1)N1CCCC1 |  | 5.66 | 5.66 |  |
| CN(C)C(=O)[C@@H]1C=C2c3cccc4[nH]cc(c34)C[C@H]2N(C(=O)Nc2ccccc2)C1 | 8.00 | 7.55 | 8.00 |  |
| CN(C)Cc1ccccc1NC(=O)N1C[C@H](C(=O)N2CCCC2)C=C2c3cccc4[nH]cc(c34)C[C@H]21 |  |  | < 5.00 |  |
| CN(C)Cc1ccc(NC(=O)N2C[C@H](C(=O)N3CCCC3)C=C3c4cccc5[nH]cc(c45)C[C@H]32)cc1 |  |  | 5.27 |  |
| CN(CCO)C(=O)[C@@H]1C=C2c3cccc4[nH]cc(c34)C[C@H]2N(C(=O)Nc2ccccc2)C1 | 8.05 | 7.18 | 7.92 |  |
| CNC(=O)N1C[C@H](C(=O)N2CCCC2)C=C2c3cccc4[nH]cc(c34)C[C@H]21 |  | < 5.00 | < 5.00 |  |
| O=C([C@@H]1C=C2c3cccc4[nH]cc(c34)C[C@H]2N(C(=O)NC2CCCC2)C1)N1CCCC1 | 7.09 | 6.80 | 7.14 |  |
| O=C([C@@H]1C=C2c3cccc4[nH]cc(c34)C[C@H]2N(C(=O)Nc2ccccc2)C1)N1CCCCCC1 | 7.89 | 7.09 | 7.85 |  |
| O=C([C@@H]1C=C2c3cccc4[nH]cc(c34)C[C@H]2N(C(=O)Nc2ccccc2)C1)N1CCOCC1 | 7.92 | 7.66 |  |  |
| O=C([C@@H]1C=C2c3cccc4[nH]cc(c34)C[C@H]2N(C(=O)Nc2ccccc2F)C1)N1CCCC1 | 7.80 |  |  |  |
| O=C([C@@H]1C=C2c3cccc4[nH]cc(c34)C[C@H]2N(C(=O)Nc2cccc(F)c2)C1)N1CCCC1 | 8.70 | 8.40 | 8.52 |  |
| O=C1CN(C(=O)[C@@H]2C=C3c4cccc5[nH]cc(c45)C[C@H]3N(C(=O)Nc3ccccc3)C2)CCN1 |  | 6.59 | 7.13 |  |
| O=C([C@@H]1C=C2c3cccc4[nH]cc(c34)C[C@H]2N(C(=O)Nc2ccccc2)C1)N1CC[C@@H](O)C1 |  | 7.21 | 7.66 |  |
| O=C([C@@H]1C=C2c3cccc4[nH]cc(c34)C[C@H]2N(C(=O)NC2CCCCC2)C1)N1CCCC1 | 7.51 | 7.62 | 7.96 |  |
